Here are results for four molecules from ChEMBL document CHEMBL1145542, “Discovery of a new class of potent, selective, and orally bioavailable CRTH2 (DP2) receptor antagonists for the treatment of allergic inflammatory diseases” (J Med Chem, 2008).

Series [1] deals with T1, Prostaglandin D2 receptor 2 (Mus musculus, UniProt Q9Z2J6).
T1 sequence (Q9Z2J6 whole entry): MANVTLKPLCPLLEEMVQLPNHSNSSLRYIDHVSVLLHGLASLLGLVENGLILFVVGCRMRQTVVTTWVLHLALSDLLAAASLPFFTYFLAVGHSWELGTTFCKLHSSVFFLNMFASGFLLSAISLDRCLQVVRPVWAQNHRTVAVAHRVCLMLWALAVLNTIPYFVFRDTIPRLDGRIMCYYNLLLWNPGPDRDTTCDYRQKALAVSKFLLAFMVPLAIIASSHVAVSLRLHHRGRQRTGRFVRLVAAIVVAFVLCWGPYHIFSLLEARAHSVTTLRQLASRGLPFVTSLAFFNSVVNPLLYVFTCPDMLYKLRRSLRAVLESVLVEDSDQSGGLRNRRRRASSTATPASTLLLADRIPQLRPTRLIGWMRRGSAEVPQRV
As to the kind of experiment: Displacement of [3H]PGD2 from mouse CRTH2 receptor expressed in HEK293 cells. It counts as cell-based. Put shortly: (§1)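 Scintillation proximity competition assay: 2–5 µg human or mouse CRTH2 membranes (nitrogen-cavitation, differential centrifugation) with WGA-SPA beads and 1.5 nM [3H]PGD2 in 10 mM HEPES/KOH pH 7.4, 10 mM MnCl2, protease inhibitors, 1% Me2SO, 90 min shaking at room temperature. Nonspecific binding with 1 µM PGD2. Ki by Cheng–Prusoff, mean of ≥3 independent experiments.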

The target in series [2] is T2, Prostaglandin D2 receptor 2 (Homo sapiens, UniProt Q9Y5Y4).
T2 sequence (Q9Y5Y4 whole entry): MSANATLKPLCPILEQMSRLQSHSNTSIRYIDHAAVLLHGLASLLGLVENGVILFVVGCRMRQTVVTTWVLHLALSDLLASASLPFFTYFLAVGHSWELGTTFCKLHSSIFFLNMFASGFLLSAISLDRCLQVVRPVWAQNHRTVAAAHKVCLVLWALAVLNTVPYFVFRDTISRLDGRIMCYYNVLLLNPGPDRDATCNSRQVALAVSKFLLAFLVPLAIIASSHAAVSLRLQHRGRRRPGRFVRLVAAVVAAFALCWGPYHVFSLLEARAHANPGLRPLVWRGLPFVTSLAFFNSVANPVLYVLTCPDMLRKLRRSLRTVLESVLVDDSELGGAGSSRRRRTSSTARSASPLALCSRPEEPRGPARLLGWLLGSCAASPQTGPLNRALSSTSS
As to the kind of experiment: Displacement of [3H]PGD2 from human CRTH2 receptor expressed in CHO cells. The format is cell-based. The procedure, abridged:
as §1

The nature of series [3]: Cmax in rat at 5 mg/kg, po. It counts as ADME, organism-based. Further details: dose 5 mg/kg, route oral. The settings on record: in vivo. The procedure, abridged: (§2)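 Male Sprague–Dawley or Janvier rats, three per route, dosed by oral gavage or iv bolus. Serial blood drawn through an indwelling carotid catheter up to 24 h post dose. Plasma pooled by time point, analysed by LC-MS/MS; non-compartmental analysis.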

Series [4] is described as follows: Volume of distribution at steady state in rat at 1 mg/kg, iv. Further details: dose 1 mg/kg, route intravenous. The settings on record: in vivo, read-out: Vdss. The format is ADME, organism-based. Put shortly: as §2
Series [5] deals with T2, Prostaglandin D2 receptor 2. Nature of the series: Antagonist activity at human CRTH2 receptor expressed in CHO cell membrane by [35S]GTP-gamma-S binding assay. The format is functional, cell membranes. Put shortly:
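[35S]GTPγS binding at 30 °C on 10 µg human CRTH2 membranes in 20 mM HEPES/KOH pH 7.4, 10 mM MgCl2, 10 µg/mL saponin, 3 µM GDP, 150 mM NaCl, 2% Me2SO. PGD2 preincubation 10 min (antagonist mode: 80 nM PGD2), then 0.15 nM [35S]GTPγS for 30 min. Nonspecific binding with 10 µM GTPγS; stopped by centrifugation, scintillation counting.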

Series [6] can be described thus: Half life in rat at 1 mg/kg, iv. The format is ADME, organism-based. Also on record: dose 1 mg/kg, route intravenous. The conditions noted are these: in vivo. The procedure, abridged: as §2
A short description of series [7]: AUC (0 to last t) in rat at 5 mg/kg, po. It counts as ADME, organism-based. Also on record: time 0 - last, dose 5 mg/kg, route oral. The settings on record: plasma. The procedure, abridged: as §2
Series [8] in a line: AUC (0 to last t) in rat at 1 mg/kg, iv. The format is ADME, organism-based. Further details: time 0 - last, dose 1 mg/kg, route intravenous. The settings on record: plasma. Put shortly:
as §2

The nature of series [9]: Oral bioavailability in rat at 5 mg/kg. It counts as ADME, organism-based. The conditions noted are these: in vivo. The procedure, abridged:
as §2

The nature of series [10]: Apparent permeability across human Caco-2 cell membrane at 10 uM. It counts as ADME, cell-based. The procedure, abridged: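 Caco-2 monolayers grown 21 days on Transwell filters; TEER above 800 ohm·cm² required. 10 µM test compound in HBSS added apically (A to B) or basolaterally (B to A), 2 h at 37 °C. Both compartments sampled, analysed by LC/MS-MS.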
Series [11] can be described thus: Cmax in rat at 1 mg/kg, iv. The conditions noted are these: in vivo. Also on record: dose 1 mg/kg, route intravenous. It counts as ADME, organism-based. The procedure, abridged:
as §2

Series [12] can be described thus: Lipophilicity, log D of the compound. It counts as physicochemical. The conditions noted are these: octanol/water.
Series [13] can be described thus: Tmax in rat at 1 mg/kg, iv. The format is ADME, organism-based. Further details: dose 1 mg/kg, route intravenous. The conditions noted are these: in vivo. The procedure, abridged: as §2
Series [14] in a line: Clearance in rat at 1 mg/kg, iv. It counts as ADME, organism-based. Further details: dose 1 mg/kg, route intravenous. The conditions noted are these: in vivo. The procedure, abridged:
as §2

A short description of series [15]: Tmax in rat at 5 mg/kg, po. Also on record: dose 5 mg/kg, route oral. The conditions noted are these: in vivo. The format is ADME, organism-based. The procedure, abridged:
as §2

Series [16] concerns the target Cytochrome P450 3A4 (Homo sapiens, UniProt P08684). Nature of the series: Inhibition of human recombinant CYP3A4. The format is ADME. The procedure, abridged:
(§3)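 Human recombinant CYP1A2, 2C9, 2C19, 2D6 and 3A4, each turning an isoform-specific fluorogenic substrate into a fluorescent product; test compound up to 10 µM final in 1% DMSO; fluorescence read-out.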

Series [17] addresses T3, Cytochrome P450 1A2 (Homo sapiens, UniProt P05177).
T3 sequence (P05177 whole entry): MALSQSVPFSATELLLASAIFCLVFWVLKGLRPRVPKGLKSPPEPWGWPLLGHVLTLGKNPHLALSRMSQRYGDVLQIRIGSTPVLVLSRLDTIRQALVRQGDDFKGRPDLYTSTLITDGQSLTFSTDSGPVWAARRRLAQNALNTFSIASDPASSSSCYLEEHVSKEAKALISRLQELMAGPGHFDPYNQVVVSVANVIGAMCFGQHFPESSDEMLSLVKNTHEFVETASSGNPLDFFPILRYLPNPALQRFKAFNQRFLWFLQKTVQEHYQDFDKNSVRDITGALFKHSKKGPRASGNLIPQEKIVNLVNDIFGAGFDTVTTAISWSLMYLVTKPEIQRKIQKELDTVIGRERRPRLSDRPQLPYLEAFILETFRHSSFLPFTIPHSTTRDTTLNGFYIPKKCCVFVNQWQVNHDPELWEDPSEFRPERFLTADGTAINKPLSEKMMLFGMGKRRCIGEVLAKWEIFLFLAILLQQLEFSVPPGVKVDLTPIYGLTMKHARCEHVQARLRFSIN
As to the kind of experiment: Inhibition of human recombinant CYP1A2. It counts as ADME. The procedure, abridged: as §3

In series [18] the target is Cytochrome P450 2D6 (Homo sapiens, UniProt P10635). Nature of the series: Inhibition of human recombinant CYP2D6. The format is ADME. The procedure, abridged:
as §3

A short description of series [19]: Intrinsic clearance per mg of protein in rat liver microsomes at 3 uM. It counts as ADME, Microsome. The procedure, abridged:
(§4)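 Rat or human liver microsomes (0.5 mg/mL final) in 0.1 M phosphate pH 7.4 with 3 µM compound (1% DMSO), preincubated at 37 °C, started with 1 mM NADPH. Quenched with cold acetonitrile at 0, 15, 30, 45 min; LC/MS-MS of compound disappearance gives intrinsic clearance.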

In series [20] the target is Cytochrome P450 2C9 (Homo sapiens, UniProt P11712). As to the kind of experiment: Inhibition of human recombinant CYP2C9. It counts as ADME. The procedure, abridged: as §3
The target in series [21] is Cytochrome P450 2C19 (Homo sapiens, UniProt P33261). As to the kind of experiment: Inhibition of human recombinant CYP2C19. It counts as ADME. The procedure, abridged: as §3
Series [22] is described as follows: Intrinsic clearance per mg of protein in human liver microsomes at 3 uM. It counts as ADME, Microsome. Put shortly:
as §4

Where only a bound is given, the exact number is not on record here.

Cytochrome P450 2D6, sequence (P10635 whole entry): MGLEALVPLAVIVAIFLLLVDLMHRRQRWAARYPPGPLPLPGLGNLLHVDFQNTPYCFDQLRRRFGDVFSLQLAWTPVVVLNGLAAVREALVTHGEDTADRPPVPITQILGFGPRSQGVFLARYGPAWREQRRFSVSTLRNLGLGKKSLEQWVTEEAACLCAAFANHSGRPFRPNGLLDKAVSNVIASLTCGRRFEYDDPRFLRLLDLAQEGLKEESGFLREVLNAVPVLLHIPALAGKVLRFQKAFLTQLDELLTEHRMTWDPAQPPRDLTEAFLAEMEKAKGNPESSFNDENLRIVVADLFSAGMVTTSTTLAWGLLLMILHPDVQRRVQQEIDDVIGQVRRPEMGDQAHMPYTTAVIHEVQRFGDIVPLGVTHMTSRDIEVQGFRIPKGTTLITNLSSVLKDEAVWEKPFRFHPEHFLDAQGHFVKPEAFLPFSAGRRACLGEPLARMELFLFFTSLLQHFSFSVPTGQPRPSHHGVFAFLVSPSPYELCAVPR
Cytochrome P450 2C19, sequence (P33261 whole entry): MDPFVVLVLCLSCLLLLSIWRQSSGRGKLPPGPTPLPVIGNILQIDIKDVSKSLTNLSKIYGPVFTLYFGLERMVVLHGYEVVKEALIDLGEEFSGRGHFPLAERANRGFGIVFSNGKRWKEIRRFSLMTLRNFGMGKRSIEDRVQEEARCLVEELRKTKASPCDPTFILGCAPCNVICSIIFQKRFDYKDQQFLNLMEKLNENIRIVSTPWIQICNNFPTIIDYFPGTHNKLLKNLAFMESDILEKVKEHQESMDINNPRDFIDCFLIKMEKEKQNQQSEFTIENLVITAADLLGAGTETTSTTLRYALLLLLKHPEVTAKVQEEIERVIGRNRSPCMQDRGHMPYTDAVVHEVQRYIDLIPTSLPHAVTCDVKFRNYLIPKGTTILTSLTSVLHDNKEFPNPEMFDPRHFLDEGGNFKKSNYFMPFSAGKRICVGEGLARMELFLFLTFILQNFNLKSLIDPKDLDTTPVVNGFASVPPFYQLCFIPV
Cytochrome P450 2C9, sequence (P11712 whole entry): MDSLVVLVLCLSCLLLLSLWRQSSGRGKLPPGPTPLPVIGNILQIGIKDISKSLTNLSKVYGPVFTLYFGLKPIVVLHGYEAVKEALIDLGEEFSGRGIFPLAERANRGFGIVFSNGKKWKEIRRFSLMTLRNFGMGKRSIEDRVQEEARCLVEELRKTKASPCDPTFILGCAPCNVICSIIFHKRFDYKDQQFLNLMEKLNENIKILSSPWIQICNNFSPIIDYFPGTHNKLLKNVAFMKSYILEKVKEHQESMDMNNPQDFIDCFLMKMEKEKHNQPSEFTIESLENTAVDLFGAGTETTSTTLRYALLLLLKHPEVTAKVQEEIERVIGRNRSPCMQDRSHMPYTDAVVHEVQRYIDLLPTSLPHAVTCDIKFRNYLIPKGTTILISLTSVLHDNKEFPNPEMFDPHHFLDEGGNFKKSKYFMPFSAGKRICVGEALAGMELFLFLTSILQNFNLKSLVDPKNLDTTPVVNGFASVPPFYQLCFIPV
Cytochrome P450 3A4, sequence (P08684 whole entry, canonical isoform): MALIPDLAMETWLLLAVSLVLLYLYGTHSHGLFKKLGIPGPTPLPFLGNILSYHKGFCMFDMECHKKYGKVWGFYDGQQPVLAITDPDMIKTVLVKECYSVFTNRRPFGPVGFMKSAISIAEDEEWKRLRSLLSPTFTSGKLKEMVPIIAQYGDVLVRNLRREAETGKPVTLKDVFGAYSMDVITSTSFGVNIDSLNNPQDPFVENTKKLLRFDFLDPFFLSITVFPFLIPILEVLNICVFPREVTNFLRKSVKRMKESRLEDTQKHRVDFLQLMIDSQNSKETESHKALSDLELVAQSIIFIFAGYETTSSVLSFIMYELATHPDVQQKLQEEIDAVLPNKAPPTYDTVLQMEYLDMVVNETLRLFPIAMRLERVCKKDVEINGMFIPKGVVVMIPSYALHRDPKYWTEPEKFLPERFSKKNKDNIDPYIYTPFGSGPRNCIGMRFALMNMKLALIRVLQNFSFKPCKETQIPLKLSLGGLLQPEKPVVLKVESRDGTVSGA

With `O=C(O)CN1C(=O)C2(CC(=O)N(Cc3ccccc3)C2)c2cc(Cl)ccc21` (stereo not given), the Ki turned out to be 0.48 µM in series [1] and 0.702 µM in [2].
With `Cc1noc(-c2ccccc2)c1CN1CC2(CC1=O)C(=O)N(CC(=O)O)c1ccc(Cl)cc12` (stereo not given), the results for the Cmax in series [3] and in [11] were 6 ng/mL and 1970 ng/mL, respectively. The Vd in series [4] came to 0.4 L/kg. The same molecule yielded an IC50 in series [5] of 0.019 µM. In [6], the half-life is 6 min. Moreover, the AUC(0-t) was 2.01 ng·h/mL in [7] and 247 ng·h/mL in series [8]. Besides, the bioavailability in series [9] was determined as 0.2%. The Papp at 10 µM in series [10] worked out at 2.1 ×10⁻⁶ cm/s. Also, the affinity in series [2], expressed as Ki, was 0.0038 µM. The same molecule registered a logD in series [12] of -0.3. Also, the time to peak (Tmax) in series [13] stood at 0 h; in series [15] it was 15 min. This molecule also had a clearance in series [14] of 66.7 mL/min/kg.
On to `O=C(O)CN1C(=O)C2(CC(=O)N(Cc3ccccc3)C2=O)c2cc(Cl)ccc21` (stereo not given), for which the IC50 in series [16] is greater than 10 µM; in [5] it was 0.418 µM; in [17], greater than 10 µM; in series [18], greater than 10 µM; in [20], greater than 10 µM; in series [21], greater than 10 µM. The Ki came out at 0.15 µM in series [1] and 0.196 µM in series [2]. In series [10], the Papp at 10 µM was found to be 3 ×10⁻⁶ cm/s. In [19], this molecule returned an intrinsic clearance (microsomal CLint) at 3 µM of 9 µL/min/mg.
For the molecule `COc1cccc(CN2C(=O)C[C@]3(C2=O)C(=O)N(CC(=O)O)c2ccc(Cl)cc23)c1`, the results for the intrinsic clearance (microsomal CLint) at 3 µM in series [22] and in series [19] were 9 µL/min/mg and 68 µL/min/mg, respectively. Also, the Papp at 10 µM in [10] amounted to 0.8 ×10⁻⁶ cm/s. Affinity in series [2] was put at a Ki of 0.072 µM.
